Experimental data: ChEMBL document CHEMBL5724801, “EUbOPEN Chemogenomics Library - Multiplex” (2024)
Where “and” joins values, the source holds several entries; their conditions need not be identical. Equal entries are not always repeated.

Each compound was assayed on U2OS (assay: Multiplex assay against U2OS). Details: human, 12 h, 1 µM, compound concentration 1 uM.
Format: toxicity, cell-based
How it was run: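 Four dyes were applied at seeding to live cells: Hoechst33342, BioTracker Green Microtubule Cytoskeleton Dye, MitoTracker Red and Annexin V Alexa Fluor 680. Imaging after compound addition used a CQ1 microscope at 37°C and 5% CO2. CellPathfinder machine-learning gating then sorted cells into Hoechst high-intensity objects or normal cells, normal cells into healthy, pyknosed or fragmented nuclei, and pyknosed cells into mitotic or apoptotic, with tubulin, mitochondrial-mass and membrane-permeability phenotypes given as per cents of healthy-nucleus cells.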

Q: COC(=O)c1ccc2c(c1)NC(=O)/C2=C(\Nc1ccc(N(C)C(=O)CN2CCN(C)CC2)cc1)c1ccccc1 [NINTEDANIB] was tested. Which “Population Apoptotic (%)” value did it give?
A: 50% and 43.75%

Q: What about the “Population Fragmented Nuclei (%)” value of the same compound?
A: 2.42% and 2.88%

Q: And the “Population Healthy Nuclei (%)” value?
A: 89.37% and 85.61%

Q: What about the “Population Hoechst High Intensity Objects (%)” value of the same compound?
A: 0%

Q: And the “Population Membrane Permeable-Phenotype (%)” value?
A: 1.62% and 4.2%

Q: And the “Population Mitochondria Different-Phenotype (%)” value?
A: 0% and 14.29%

Q: And the “Population Mitotic Cells (%)” value?
A: 50% and 56.25%

Q: What about the “Population Normal (%)” value of the same compound?
A: 100%

Q: And the “Population Pyknosed Nuclei (%)” value?
A: 8.21% and 11.51%

Q: And the “Population Tubulin-Different-Phenotype (%)” value?
A: 1.89% and 2.52%

Q: What about the “Total Cell Count” value of the same compound?
A: 414 and 139

Q: Which results are given for COc1ccccc1N1CCN(CCCCNC(=O)c2ccc3ccccc3c2)CC1.Cl?
A: Population Apoptotic (%): 68% and 42%; Population Fragmented Nuclei (%): 18% and 17%; Population Healthy Nuclei (%): 69% and 75%; Population Mitochondria Different-Phenotype (%): 8% and 15%; Population Mitotic Cells (%): 31% and 57%; Population Normal (%): 95% and 97%; Total Cell Count: 243 and 99

Same assay, conditions: human, 12 h, 10 µM, compound concentration 10 uM

Q: COC(=O)c1ccc2c(c1)NC(=O)/C2=C(\Nc1ccc(N(C)C(=O)CN2CCN(C)CC2)cc1)c1ccccc1 [NINTEDANIB] was tested. Which “Population Apoptotic (%)” value did it give?
A: 48.33% and 44.44%

Q: What about the “Population Fragmented Nuclei (%)” value of the same compound?
A: 3.26% and 6.04%

Q: And the “Population Healthy Nuclei (%)” value?
A: 72.3% and 74.18%

Q: And the “Population Hoechst High Intensity Objects (%)” value?
A: 0%

Q: What about the “Population Membrane Permeable-Phenotype (%)” value of the same compound?
A: 21.97% and 30.37%

Q: What about the “Population Mitotic Cells (%)” value of the same compound?
A: 51.67% and 55.56%

Q: What about the “Population Normal (%)” value of the same compound?
A: 100%

Q: What about the “Population Pyknosed Nuclei (%)” value of the same compound?
A: 24.44% and 19.78%

Q: What about the “Population Tubulin-Different-Phenotype (%)” value of the same compound?
A: 64.79% and 29.63%

Q: And the “Total Cell Count” value?
A: 491 and 182

Q: Which “Population Apoptotic (%)” value does the source give for COc1ccccc1N1CCN(CCCCNC(=O)c2ccc3ccccc3c2)CC1.Cl here?
A: 78% and 65%

Q: And the “Population Fragmented Nuclei (%)” value?
A: 30% and 17%

Q: What about the “Population Healthy Nuclei (%)” value of the same compound?
A: 39% and 51%

Q: What about the “Population Mitochondria Different-Phenotype (%)” value of the same compound?
A: 80% and 94%

Q: What about the “Population Mitotic Cells (%)” value of the same compound?
A: 21% and 34%

Q: And the “Population Normal (%)” value?
A: 91% and 93%

Q: What about the “Population Pyknosed Nuclei (%)” value of the same compound?
A: 30%

Q: And the “Total Cell Count” value?
A: 222 and 111

Same assay, conditions: human, 24 h, 1 µM, compound concentration 1 uM

Q: COC(=O)c1ccc2c(c1)NC(=O)/C2=C(\Nc1ccc(N(C)C(=O)CN2CCN(C)CC2)cc1)c1ccccc1 [NINTEDANIB] was tested. Which “Population Apoptotic (%)” value did it give?
A: 35.56% and 50%

Q: And the “Population Fragmented Nuclei (%)” value?
A: 1.16% and 2.33%

Q: What about the “Population Healthy Nuclei (%)” value of the same compound?
A: 90.15% and 79.07%

Q: And the “Population Hoechst High Intensity Objects (%)” value?
A: 0%

Q: And the “Population Membrane Permeable-Phenotype (%)” value?
A: 1.07% and 1.47%

Q: And the “Population Mitotic Cells (%)” value?
A: 64.44% and 50%

Q: And the “Population Normal (%)” value?
A: 100%

Q: And the “Population Pyknosed Nuclei (%)” value?
A: 8.69% and 18.6%

Q: And the “Population Tubulin-Different-Phenotype (%)” value?
A: 1.28% and 1.47%

Q: Which “Population Apoptotic (%)” value does the source give for COc1ccccc1N1CCN(CCCCNC(=O)c2ccc3ccccc3c2)CC1.Cl here?
A: 78% and 80%

Q: What about the “Population Fragmented Nuclei (%)” value of the same compound?
A: 18% and 21%

Q: And the “Population Healthy Nuclei (%)” value?
A: 68%

Q: What about the “Population Mitochondria Different-Phenotype (%)” value of the same compound?
A: 9% and 11%

Q: What about the “Population Mitotic Cells (%)” value of the same compound?
A: 21% and 20%

Q: And the “Population Normal (%)” value?
A: 96% and 98%

Q: And the “Population Pyknosed Nuclei (%)” value?
A: 9%

Q: What about the “Total Cell Count” value of the same compound?
A: 262 and 103

Same assay, conditions: human, 24 h, 10 µM, compound concentration 10 uM

Q: For COC(=O)c1ccc2c(c1)NC(=O)/C2=C(\Nc1ccc(N(C)C(=O)CN2CCN(C)CC2)cc1)c1ccccc1 [NINTEDANIB], which “Population Apoptotic (%)” value is on record?
A: 62.5% and 65.62%

Q: And the “Population Fragmented Nuclei (%)” value?
A: 5.58% and 6.29%

Q: And the “Population Healthy Nuclei (%)” value?
A: 63.02% and 57.14%

Q: And the “Population Hoechst High Intensity Objects (%)” value?
A: 0%

Q: And the “Population Membrane Permeable-Phenotype (%)” value?
A: 6.23% and 9%

Q: And the “Population Mitotic Cells (%)” value?
A: 37.5% and 34.38%

Q: And the “Population Normal (%)” value?
A: 100%

Q: And the “Population Pyknosed Nuclei (%)” value?
A: 31.4% and 36.57%

Q: What about the “Population Tubulin-Different-Phenotype (%)” value of the same compound?
A: 63.93% and 46%

Q: And the “Total Cell Count” value?
A: 484 and 175

Q: For COc1ccccc1N1CCN(CCCCNC(=O)c2ccc3ccccc3c2)CC1.Cl, which “Population Apoptotic (%)” value is on record?
A: 90% and 100%

Q: And the “Population Fragmented Nuclei (%)” value?
A: 35% and 19%

Q: What about the “Population Healthy Nuclei (%)” value of the same compound?
A: 32% and 61%

Q: And the “Population Mitochondria Different-Phenotype (%)” value?
A: 78% and 93%

Q: And the “Population Mitotic Cells (%)” value?
A: 10% and 0%

Q: What about the “Population Normal (%)” value of the same compound?
A: 93%

Q: And the “Population Pyknosed Nuclei (%)” value?
A: 31%

Q: And the “Total Cell Count” value?
A: 234 and 125

Same assay, conditions: human, 48 h, 1 µM, compound concentration 1 uM

Q: What does the source list for COC(=O)c1ccc2c(c1)NC(=O)/C2=C(\Nc1ccc(N(C)C(=O)CN2CCN(C)CC2)cc1)c1ccccc1 [NINTEDANIB]?
A: Population Apoptotic (%): 57.5% and 53.12%; Population Fragmented Nuclei (%): 1.52% and 3.23%; Population Healthy Nuclei (%): 89.14% and 83.87%; Population Hoechst High Intensity Objects (%): 0%; Population Membrane Permeable-Phenotype (%): 2.1% and 4.33%; Population Mitochondria Different-Phenotype (%): 0.26% and 9.62%; Population Mitotic Cells (%): 42.5% and 46.88%; Population Normal (%): 100%; Population Pyknosed Nuclei (%): 9.35% and 12.9%; Population Tubulin-Different-Phenotype (%): 1.57% and 3.37%

Q: COc1ccccc1N1CCN(CCCCNC(=O)c2ccc3ccccc3c2)CC1.Cl was tested. Which “Population Apoptotic (%)” value did it give?
A: 72% and 88%

Q: What about the “Population Fragmented Nuclei (%)” value of the same compound?
A: 19% and 17%

Q: What about the “Population Healthy Nuclei (%)” value of the same compound?
A: 71% and 64%

Q: And the “Population Mitochondria Different-Phenotype (%)” value?
A: 3%

Q: What about the “Population Mitotic Cells (%)” value of the same compound?
A: 27% and 12%

Q: What about the “Population Normal (%)” value of the same compound?
A: 95% and 96%

Q: And the “Population Pyknosed Nuclei (%)” value?
A: 9%

Q: And the “Total Cell Count” value?
A: 362 and 144

Same assay, conditions: human, 48 h, 10 µM, compound concentration 10 uM

Q: COC(=O)c1ccc2c(c1)NC(=O)/C2=C(\Nc1ccc(N(C)C(=O)CN2CCN(C)CC2)cc1)c1ccccc1 [NINTEDANIB] was tested. Which “Population Apoptotic (%)” value did it give?
A: 78.69% and 91.94%

Q: What about the “Population Fragmented Nuclei (%)” value of the same compound?
A: 1.9% and 1.52%

Q: And the “Population Healthy Nuclei (%)” value?
A: 54.63% and 51.52%

Q: What about the “Population Hoechst High Intensity Objects (%)” value of the same compound?
A: 0.24% and 0%

Q: And the “Population Membrane Permeable-Phenotype (%)” value?
A: 1.74% and 8.82%

Q: And the “Population Mitochondria Different-Phenotype (%)” value?
A: 29.13% and 51.47%

Q: What about the “Population Mitotic Cells (%)” value of the same compound?
A: 21.31% and 8.06%

Q: What about the “Population Normal (%)” value of the same compound?
A: 99.76% and 100%

Q: And the “Population Pyknosed Nuclei (%)” value?
A: 43.47% and 46.97%

Q: And the “Population Tubulin-Different-Phenotype (%)” value?
A: 69.57% and 76.47%

Q: What does the source list for COc1ccccc1N1CCN(CCCCNC(=O)c2ccc3ccccc3c2)CC1.Cl?
A: Population Apoptotic (%): 93% and 86%; Population Fragmented Nuclei (%): 38% and 23%; Population Healthy Nuclei (%): 27% and 37%; Population Mitochondria Different-Phenotype (%): 69% and 77%; Population Mitotic Cells (%): 6% and 13%; Population Normal (%): 91% and 87%; Population Pyknosed Nuclei (%): 34% and 39%; Total Cell Count: 256 and 111
